Data reported in ChEMBL document CHEMBL3580617, “Discovery of Benzimidazole CYP11B2 Inhibitors with in Vivo Activity in Rhesus Monkeys” (ACS Med Chem Lett, 2015).
The source made the active and inactive calls. The calls are words filed in the database; no cut-off is given here.

Experiments:
[1] = Inhibition of rhesus monkey CYP11B1; set-up: species or system Macaca mulatta
[2] = (§1) Inhibition of rhesus monkey CYP11B2 expressed in V79 cells incubated for 1 hr before 11-deoxycorticosterone substrate addition by HTRF-based assay; format: cell-based, Macaca mulatta
[3] = tested on: Rhesus monkey; assay: In-vivo inhibition of CYP11B1 in low sodium diet fed rhesus monkey at free plasma concentration up to 27 nM dosed at 0.01 to 0.3 mg/kg, iv followed by 0.3 mg/kg ACTH dosing and measured 90 mins post ACTH administration by UPLC coupled with tandem mass spectrometry; format: functional, organism-based; settings: Macaca mulatta
In short: (§2)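 Anesthetized rhesus monkeys were given i.v. doses from 0.001 to 0.3 mg/kg. Plasma aldosterone and 11-deoxycortisol were quantified by LC-MS at time points up to 180 min postdose, and AUCs were determined for each. Plasma drug was measured at 90 min postdose. Free (unbound) concentrations were calculated from the measured fraction unbound in rhesus plasma.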

[4] = tested on: Rhesus monkey; assay: Reduction in aldosterone levels in low sodium diet fed rhesus monkey assessed as free plasma concentration causing reduction in aldosterone at 0.3 mg/kg, iv followed by 0.3 mg/kg ACTH dosing and measured 90 mins post ACTH administration by UPLC coupled with tandem mass spectrometry; format: functional, Macaca mulatta; in short: as §2
[5] = tested on: Rhesus monkey; assay: Reduction in aldosterone levels in low sodium diet fed rhesus monkey at 0.3 mg/kg, iv followed by 0.3 mg/kg ACTH dosing and measured 30 mins to 180 mins post ACTH administration by UPLC coupled with tandem mass spectrometry; format: functional; settings: Macaca mulatta; in short: as §2
[6] = target: Sodium channel protein type 5 subunit alpha (Homo sapiens, UniProt Q14524); assay: Block of Nav1.5 ion channel in functional assay (unknown origin)
Sequence of Sodium channel protein type 5 subunit alpha (Q14524 whole entry): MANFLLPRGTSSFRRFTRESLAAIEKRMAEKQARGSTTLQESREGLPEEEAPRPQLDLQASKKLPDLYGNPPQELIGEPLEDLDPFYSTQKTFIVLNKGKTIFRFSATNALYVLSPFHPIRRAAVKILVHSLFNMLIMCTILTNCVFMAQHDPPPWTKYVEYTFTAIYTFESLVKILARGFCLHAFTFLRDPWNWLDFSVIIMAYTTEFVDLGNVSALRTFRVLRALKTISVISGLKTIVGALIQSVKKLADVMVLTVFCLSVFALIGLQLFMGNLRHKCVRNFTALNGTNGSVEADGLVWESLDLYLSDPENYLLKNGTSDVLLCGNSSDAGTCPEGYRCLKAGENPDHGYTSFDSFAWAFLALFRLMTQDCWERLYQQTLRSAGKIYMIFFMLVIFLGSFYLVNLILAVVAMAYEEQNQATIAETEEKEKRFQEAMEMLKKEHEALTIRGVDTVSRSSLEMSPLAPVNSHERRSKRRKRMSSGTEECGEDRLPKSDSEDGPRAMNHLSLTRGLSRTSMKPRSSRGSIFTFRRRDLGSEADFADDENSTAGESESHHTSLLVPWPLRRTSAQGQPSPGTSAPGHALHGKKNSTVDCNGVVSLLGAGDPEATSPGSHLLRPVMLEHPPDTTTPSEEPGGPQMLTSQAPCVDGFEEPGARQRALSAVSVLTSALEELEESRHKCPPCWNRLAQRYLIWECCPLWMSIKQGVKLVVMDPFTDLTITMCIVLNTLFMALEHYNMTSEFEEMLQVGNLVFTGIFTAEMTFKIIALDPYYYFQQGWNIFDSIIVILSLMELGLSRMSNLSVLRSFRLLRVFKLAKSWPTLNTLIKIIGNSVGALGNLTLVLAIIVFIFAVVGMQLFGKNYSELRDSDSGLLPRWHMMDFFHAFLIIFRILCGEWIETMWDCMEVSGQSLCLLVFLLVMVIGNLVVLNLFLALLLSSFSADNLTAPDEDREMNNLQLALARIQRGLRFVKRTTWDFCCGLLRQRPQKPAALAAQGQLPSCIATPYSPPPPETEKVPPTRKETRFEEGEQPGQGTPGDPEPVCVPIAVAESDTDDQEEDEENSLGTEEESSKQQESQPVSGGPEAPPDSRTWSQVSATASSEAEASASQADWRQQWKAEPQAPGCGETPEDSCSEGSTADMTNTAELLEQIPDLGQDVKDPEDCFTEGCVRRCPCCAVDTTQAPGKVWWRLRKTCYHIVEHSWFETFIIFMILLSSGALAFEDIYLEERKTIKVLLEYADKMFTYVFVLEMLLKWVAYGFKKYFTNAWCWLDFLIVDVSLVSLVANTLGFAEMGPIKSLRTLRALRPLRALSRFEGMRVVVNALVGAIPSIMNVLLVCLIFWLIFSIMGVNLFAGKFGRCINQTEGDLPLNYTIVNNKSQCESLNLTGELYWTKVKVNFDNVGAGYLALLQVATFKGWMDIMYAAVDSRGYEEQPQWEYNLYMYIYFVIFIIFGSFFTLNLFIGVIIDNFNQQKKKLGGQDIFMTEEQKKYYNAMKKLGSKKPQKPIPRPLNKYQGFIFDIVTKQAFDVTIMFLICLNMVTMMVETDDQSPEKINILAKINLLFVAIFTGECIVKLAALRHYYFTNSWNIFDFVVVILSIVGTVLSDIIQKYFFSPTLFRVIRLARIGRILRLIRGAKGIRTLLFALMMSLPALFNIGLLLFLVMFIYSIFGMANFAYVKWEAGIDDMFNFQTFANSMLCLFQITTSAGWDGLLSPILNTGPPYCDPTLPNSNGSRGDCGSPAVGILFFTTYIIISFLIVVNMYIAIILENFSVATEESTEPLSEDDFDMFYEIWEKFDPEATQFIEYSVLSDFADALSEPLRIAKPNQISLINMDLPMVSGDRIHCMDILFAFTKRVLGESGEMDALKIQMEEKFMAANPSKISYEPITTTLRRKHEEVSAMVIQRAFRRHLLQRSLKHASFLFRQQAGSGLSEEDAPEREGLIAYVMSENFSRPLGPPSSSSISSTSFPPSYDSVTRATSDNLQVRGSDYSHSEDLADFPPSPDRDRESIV

[7] = target: Voltage-dependent L-type calcium channel subunit alpha-1C (Homo sapiens, UniProt Q13936); assay: Block of Cav1.2 ion channel in functional assay (unknown origin)
Sequence of Voltage-dependent L-type calcium channel subunit alpha-1C (Q13936 whole entry): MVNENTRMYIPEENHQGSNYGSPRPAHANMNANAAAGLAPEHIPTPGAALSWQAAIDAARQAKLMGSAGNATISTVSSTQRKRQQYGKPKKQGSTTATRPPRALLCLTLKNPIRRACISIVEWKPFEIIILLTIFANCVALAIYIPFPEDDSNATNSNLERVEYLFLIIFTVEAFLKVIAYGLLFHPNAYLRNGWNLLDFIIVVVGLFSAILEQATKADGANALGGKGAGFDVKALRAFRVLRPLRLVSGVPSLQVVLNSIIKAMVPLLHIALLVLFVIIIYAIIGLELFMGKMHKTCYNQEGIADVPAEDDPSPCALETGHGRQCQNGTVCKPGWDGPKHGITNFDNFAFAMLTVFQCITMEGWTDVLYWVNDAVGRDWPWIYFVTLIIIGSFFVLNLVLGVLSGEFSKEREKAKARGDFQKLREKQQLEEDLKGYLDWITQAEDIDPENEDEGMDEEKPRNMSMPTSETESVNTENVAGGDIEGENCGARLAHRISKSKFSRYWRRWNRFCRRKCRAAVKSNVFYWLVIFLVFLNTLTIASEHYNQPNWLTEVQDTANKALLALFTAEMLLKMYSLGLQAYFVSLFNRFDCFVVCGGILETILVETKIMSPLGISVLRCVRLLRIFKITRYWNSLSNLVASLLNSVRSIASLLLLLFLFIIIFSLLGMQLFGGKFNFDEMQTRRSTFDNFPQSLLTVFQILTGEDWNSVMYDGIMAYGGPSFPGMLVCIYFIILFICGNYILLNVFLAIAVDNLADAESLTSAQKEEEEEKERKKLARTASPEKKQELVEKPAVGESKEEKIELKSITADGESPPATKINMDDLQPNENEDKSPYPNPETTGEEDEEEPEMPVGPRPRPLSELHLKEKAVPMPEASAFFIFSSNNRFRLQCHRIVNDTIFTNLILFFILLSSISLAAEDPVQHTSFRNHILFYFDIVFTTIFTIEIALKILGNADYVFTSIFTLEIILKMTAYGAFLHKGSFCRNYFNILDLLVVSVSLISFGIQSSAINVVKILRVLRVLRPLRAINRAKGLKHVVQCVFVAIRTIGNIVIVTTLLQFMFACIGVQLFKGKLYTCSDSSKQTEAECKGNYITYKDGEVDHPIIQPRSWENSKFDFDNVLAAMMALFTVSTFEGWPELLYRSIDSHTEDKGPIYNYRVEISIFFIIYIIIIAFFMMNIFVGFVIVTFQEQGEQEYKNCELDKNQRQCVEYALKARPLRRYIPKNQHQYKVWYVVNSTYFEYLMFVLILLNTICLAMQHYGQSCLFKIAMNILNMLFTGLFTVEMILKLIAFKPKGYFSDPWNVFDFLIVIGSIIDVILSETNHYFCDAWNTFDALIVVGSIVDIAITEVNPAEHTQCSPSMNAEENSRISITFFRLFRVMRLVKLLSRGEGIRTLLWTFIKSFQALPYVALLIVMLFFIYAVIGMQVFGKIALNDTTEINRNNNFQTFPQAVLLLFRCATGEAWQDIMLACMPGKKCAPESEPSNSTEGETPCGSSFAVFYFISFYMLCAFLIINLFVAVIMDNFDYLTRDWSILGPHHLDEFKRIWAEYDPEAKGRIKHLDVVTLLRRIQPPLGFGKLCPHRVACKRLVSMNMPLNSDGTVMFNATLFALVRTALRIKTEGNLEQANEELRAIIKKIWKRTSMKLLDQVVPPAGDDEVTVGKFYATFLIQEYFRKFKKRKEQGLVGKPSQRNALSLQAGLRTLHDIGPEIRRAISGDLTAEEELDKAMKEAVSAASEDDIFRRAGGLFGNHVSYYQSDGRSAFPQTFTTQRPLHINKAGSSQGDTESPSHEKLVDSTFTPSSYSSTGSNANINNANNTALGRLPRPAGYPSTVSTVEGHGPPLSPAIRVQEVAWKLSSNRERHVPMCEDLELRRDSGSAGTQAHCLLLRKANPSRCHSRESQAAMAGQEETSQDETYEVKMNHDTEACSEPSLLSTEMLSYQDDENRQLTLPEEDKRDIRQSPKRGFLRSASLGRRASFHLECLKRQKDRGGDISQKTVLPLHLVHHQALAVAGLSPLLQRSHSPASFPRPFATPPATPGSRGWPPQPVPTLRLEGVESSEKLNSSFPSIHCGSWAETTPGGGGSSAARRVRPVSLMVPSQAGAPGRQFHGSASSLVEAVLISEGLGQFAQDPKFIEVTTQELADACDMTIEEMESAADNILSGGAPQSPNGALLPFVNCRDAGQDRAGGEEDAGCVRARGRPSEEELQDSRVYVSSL

[8] = target: T1, Cytochrome P450 11B2, mitochondrial (Homo sapiens, UniProt P19099); assay: Inhibition of human CYP11B2 expressed in V79 cells incubated for 1 hr before 11-deoxycorticosterone substrate addition by HTRF-based assay; format: cell-based
T1 sequence (P19099 whole entry): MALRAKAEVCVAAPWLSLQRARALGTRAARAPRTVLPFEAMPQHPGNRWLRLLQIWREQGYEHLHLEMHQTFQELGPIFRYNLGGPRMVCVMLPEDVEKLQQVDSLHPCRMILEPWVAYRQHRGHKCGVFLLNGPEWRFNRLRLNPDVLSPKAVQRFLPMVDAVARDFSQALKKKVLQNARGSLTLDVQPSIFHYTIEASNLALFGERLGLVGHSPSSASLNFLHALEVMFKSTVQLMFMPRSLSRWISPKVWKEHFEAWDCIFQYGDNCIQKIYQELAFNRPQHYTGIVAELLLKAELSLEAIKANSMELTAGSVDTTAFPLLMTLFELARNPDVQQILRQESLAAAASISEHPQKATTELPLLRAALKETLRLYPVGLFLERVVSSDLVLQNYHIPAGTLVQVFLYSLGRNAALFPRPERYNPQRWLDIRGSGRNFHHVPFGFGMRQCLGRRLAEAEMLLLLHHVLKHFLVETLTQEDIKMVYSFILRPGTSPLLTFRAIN
In short: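 Human CYP11B2 and CYP11B1 inhibition was tested in cell-based assays. Selectivity was taken as the hCYP11B1 IC50 divided by the hCYP11B2 IC50.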

[9] = tested on: V79; assay: as §1; format: cell-based; settings: Macaca mulatta
[10] = Half life in rhesus monkey at 1 mg/kg, po or 0.5 mg/kg, iv by LC-MS/MS method; format: ADME, organism-based, Macaca mulatta; settings: in vivo

CC(C)(O)c1cncc(-c2nc3ccc(F)cc3n2C2CC2)c1 [MSD-CYP11B2]
IC50 [1]: 41 nM | IC50 [2]: 0.3 nM | inhibition [3]: inactive | Cp(f) [4]: 27 nM | inhibition in vivo at 0.3 mg/kg [5]: 95%

Fc1cncc(-c2nc3cc(F)c(F)cc3n2C2CC2)c1
IC50 [6]: > 30000 nM | IC50 [7]: > 30000 nM | IC50 [8]: 4.7 nM | inhibition [9]: Active | half-life [10]: 7.4 h
